{"source": "ChEMBL document CHEMBL4602720", "about": "“Degradation versus Inhibition: Development of Proteolysis-Targeting Chimeras for Overcoming Statin-Induced Compensatory Upregulation of 3-Hydroxy-3-methylglutaryl Coenzyme A Reductase” (J Med Chem, 2020)", "key": {"[1]": {"target": "T1, Protein cereblon/3-hydroxy-3-methylglutaryl-coenzyme A reductase (Cricetulus griseus) (UniProt P00347+G3H338)", "assay": "Protac activity at CRBN/HMGCR in Insig-1/Insig-2 deficient Chinese hamster SRD15 cells assessed as induction of HMGCR degradation at 1 uM preincubated for 16 hrs followed by addition of neddylation inhibitor MLN4924 and further incubated for 3 hrs by Western blot analysis", "how_it_was_run": "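SRD15 cells treated with 1 μM degrader for 16 h, then for 3 h with 10 μM MG132 or with MLN-4924 at the indicated concentrations. HMGCR by immunoblot.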"}, "[2]": {"target": "T2, Protein cereblon/3-hydroxy-3-methylglutaryl-coenzyme A reductase (Homo sapiens) (UniProt P04035+Q96SW2)", "T2 sequence (P04035 whole entry, looked up)": "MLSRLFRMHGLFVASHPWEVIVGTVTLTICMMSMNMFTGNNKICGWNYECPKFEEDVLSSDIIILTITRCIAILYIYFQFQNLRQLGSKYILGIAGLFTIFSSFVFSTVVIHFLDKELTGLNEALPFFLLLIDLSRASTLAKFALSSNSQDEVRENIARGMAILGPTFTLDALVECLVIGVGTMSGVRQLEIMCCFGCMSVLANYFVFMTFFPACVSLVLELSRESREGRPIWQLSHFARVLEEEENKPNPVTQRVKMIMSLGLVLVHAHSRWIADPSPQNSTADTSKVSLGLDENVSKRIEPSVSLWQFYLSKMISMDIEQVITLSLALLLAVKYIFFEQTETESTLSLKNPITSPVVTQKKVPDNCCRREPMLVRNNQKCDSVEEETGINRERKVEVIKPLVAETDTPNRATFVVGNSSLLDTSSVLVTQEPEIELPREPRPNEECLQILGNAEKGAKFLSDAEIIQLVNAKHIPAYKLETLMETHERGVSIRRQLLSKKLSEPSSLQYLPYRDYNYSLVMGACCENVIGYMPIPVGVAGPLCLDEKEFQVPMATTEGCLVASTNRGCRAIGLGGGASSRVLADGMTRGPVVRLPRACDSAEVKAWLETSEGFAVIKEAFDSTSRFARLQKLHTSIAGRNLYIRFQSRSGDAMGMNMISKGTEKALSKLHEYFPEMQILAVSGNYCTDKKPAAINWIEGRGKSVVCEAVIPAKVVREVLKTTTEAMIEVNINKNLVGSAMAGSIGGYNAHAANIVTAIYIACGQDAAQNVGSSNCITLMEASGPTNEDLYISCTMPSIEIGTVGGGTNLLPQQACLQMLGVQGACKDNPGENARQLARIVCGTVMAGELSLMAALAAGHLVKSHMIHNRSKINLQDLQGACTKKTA", "T2 sequence (Q96SW2 whole entry, looked up)": "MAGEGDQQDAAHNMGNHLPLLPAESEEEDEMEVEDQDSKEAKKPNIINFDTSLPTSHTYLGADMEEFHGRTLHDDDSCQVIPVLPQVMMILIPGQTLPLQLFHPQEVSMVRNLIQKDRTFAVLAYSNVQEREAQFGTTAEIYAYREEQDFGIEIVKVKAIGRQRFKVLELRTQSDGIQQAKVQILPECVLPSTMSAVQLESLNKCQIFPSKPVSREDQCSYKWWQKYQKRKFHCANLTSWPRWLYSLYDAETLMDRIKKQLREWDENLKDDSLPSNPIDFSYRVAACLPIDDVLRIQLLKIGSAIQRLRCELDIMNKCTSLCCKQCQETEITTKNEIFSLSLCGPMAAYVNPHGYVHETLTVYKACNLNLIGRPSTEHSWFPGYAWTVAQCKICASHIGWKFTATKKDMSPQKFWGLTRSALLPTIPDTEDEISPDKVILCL", "assay": "Protac activity at human Flag-tagged CRBN/T7-tagged HMGCR expressed in Chinese hamster SRD15 cells transfected with HA-tagged ubiquitin assessed as increase in HMGCR immunoprecipitation 1 uM preincubated for 16 hrs followed by MG132 addition addition and measured after 5 hrs by Western blot analysis", "type": "cell-based"}, "[3]": {"target": "T1, Protein cereblon/3-hydroxy-3-methylglutaryl-coenzyme A reductase (Cricetulus griseus)", "assay": "(§1) Protac activity at CRBN/HMGCR in Insig-1/Insig-2 deficient Chinese hamster SRD15 cells assessed as induction of HMGCR degradation after 16 hrs by immunoblotting analysis", "how_it_was_run": "(§2)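 SRD15 cells treated with compound at varying concentrations for 16 h, final DMSO ≤0.1%; RIPA lysates (Lowry protein) immunoblotted for HMGCR, densitometry normalized to actin, DMSO set to 1; DC50 = concentration giving 50% loss versus DMSO, fitted to dose-response curve, mean of 3 independent experiments.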"}, "[4]": {"target": "T3, Protein cereblon/3-hydroxy-3-methylglutaryl-coenzyme A reductase (Cricetulus griseus, UniProt P00347+G3H338)", "T3 sequence (P00347 whole entry)": "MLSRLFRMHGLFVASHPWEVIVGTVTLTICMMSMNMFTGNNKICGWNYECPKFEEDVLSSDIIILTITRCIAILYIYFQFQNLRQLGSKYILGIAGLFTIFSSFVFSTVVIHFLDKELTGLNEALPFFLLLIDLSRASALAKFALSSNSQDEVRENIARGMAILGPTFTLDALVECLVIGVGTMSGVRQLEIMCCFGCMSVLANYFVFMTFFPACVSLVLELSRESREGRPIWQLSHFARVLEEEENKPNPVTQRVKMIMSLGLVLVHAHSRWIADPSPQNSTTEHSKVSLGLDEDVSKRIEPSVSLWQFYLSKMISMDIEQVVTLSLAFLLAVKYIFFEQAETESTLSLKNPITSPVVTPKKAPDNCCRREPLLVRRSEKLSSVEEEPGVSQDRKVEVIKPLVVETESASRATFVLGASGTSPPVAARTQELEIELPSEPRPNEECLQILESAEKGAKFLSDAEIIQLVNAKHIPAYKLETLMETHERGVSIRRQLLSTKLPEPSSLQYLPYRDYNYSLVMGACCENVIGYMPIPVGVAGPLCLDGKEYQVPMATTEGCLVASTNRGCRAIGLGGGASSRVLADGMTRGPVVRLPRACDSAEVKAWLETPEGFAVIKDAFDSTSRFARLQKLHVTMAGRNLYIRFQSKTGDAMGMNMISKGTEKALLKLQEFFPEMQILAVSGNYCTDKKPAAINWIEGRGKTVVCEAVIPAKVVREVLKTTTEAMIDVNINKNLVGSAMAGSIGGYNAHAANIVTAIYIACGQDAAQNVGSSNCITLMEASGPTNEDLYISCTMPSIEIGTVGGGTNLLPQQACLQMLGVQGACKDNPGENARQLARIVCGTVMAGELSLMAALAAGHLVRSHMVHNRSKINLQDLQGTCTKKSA", "T3 sequence (G3H338 whole entry)": "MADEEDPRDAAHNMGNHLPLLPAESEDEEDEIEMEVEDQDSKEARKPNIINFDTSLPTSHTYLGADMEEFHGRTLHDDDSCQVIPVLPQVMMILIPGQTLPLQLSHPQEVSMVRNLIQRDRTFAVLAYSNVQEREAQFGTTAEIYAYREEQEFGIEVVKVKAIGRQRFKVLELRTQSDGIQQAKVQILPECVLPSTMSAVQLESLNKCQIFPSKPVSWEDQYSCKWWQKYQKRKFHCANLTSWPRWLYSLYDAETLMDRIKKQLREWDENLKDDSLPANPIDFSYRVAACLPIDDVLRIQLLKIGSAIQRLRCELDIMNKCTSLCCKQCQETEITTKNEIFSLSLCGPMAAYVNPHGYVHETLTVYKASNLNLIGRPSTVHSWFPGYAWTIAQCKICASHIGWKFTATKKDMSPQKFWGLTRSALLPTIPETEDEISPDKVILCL", "assay": "as §1", "how_it_was_run": "as §2"}, "[5]": {"target": "T1, Protein cereblon/3-hydroxy-3-methylglutaryl-coenzyme A reductase (Cricetulus griseus)", "assay": "Protac activity at human Flag-tagged CRBN YW/AA mutant /T7-tagged HMGCR transfected in Insig-1/Insig-2 deficient Chinese hamster SRD15 cells assessed as induction of HMGCR degradation at 0.01 to 1 uM after 16 hrs by immunoblotting analysis"}, "[6]": {"target": "T1, Protein cereblon/3-hydroxy-3-methylglutaryl-coenzyme A reductase (Cricetulus griseus)", "assay": "Protac activity at CRBN/HMGCR in Insig-1/Insig-2 deficient Chinese hamster SRD15 cells assessed as HMGCR level at 1 uM after 16 hrs by immunoblotting analysis relative to control", "how_it_was_run": "(§3)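 Dose-response in SRD15 cells in Medium A with 5% FBS, 16 h treatment, DMSO final 0.1% or lower. RIPA lysates immunoblotted for HMGCR. HMGCR densitometry normalized to actin, with the DMSO group set to 1. Three repeats. DC50 is taken from a dose-response fit of the semi-quantitative blots, mean of 3 independent experiments.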"}, "[7]": {"target": "T2, Protein cereblon/3-hydroxy-3-methylglutaryl-coenzyme A reductase (Homo sapiens)", "assay": "Protac activity at human Flag-tagged CRBN/T7-tagged HMGCR expressed in Chinese hamster SRD15 cells transfected with HA-tagged ubiquitin assessed as increase in HMGCR immunoprecipitation 1 uM incubated for 16 hrs followed by atorvastatin addition addition and measured after 5 hrs in presence of MG132 by Western blot analysis", "type": "cell-based"}, "[8]": {"target": "T2, Protein cereblon/3-hydroxy-3-methylglutaryl-coenzyme A reductase (Homo sapiens)", "assay": "Protac activity at human Flag-tagged CRBN/Myc-tagged HMGCR expressed in HEK293T cells assessed as induction of HMGCR immunoprecipitation 1 uM preincubated for 16 hrs followed by atorvastatin addition addition and measured after 5 hrs in presence of MG132 by Western blot analysis", "type": "cell-based", "conditions": "HEK-293T"}, "[9]": {"target": "T1, Protein cereblon/3-hydroxy-3-methylglutaryl-coenzyme A reductase (Cricetulus griseus)", "assay": "Protac activity at CRBN/HMGCR in Insig-1/Insig-2 deficient Chinese hamster SRD15 cells assessed as induction of HMGCR degradation at 1 uM after 16 hrs by immunoblotting analysis relative to control", "how_it_was_run": "as §3"}, "[10]": {"target": "T1, Protein cereblon/3-hydroxy-3-methylglutaryl-coenzyme A reductase (Cricetulus griseus)", "assay": "Protac activity at CRBN/HMGCR in Insig-1/Insig-2 deficient Chinese hamster SRD15 cells assessed as HMGCR level at 0.03 uM after 16 hrs by immunoblotting analysis (reference value: 1)", "how_it_was_run": "as §3"}, "[11]": {"target": "T2, Protein cereblon/3-hydroxy-3-methylglutaryl-coenzyme A reductase (Homo sapiens)", "assay": "Protac activity at CRBN/HMGCR in human Huh7 cells assessed as induction of HMGCR degradation at 0.01 to 1 uM after 16 hrs by Western blot analysis", "type": "cell-based", "conditions": "Huh-7"}, "Huh-7": {"system": "Huh-7", "assay": "Inhibition of cholesterol biosynthesis in human HuH7 cells preincubated for 14 hrs and followed by addition of 14C-acetate and measured after 2 hrs by TL method", "type": "functional, cell-based", "how_it_was_run": "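Sterol-depleted Huh7 cells (Medium B plus 5% lipoprotein-deficient serum) treated at varying concentrations for 14 h, pulse-labelled with ¹⁴C-acetate 1 μCi/μL for 2 h, washed, lysed in 0.1 M NaOH; lipids separated by TLC, ¹⁴C-cholesterol read by phosphorimager, DMSO set to 1.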"}}, "note": "Activity calls are given as the source filed them. The rule behind the calls is not given here."}
{"smiles": "CC(C)c1c(C(=O)Nc2ccccc2)c(-c2cccc(OCCCc3cn(CCOCCOCCOCCOCCNc4cccc5c4C(=O)N(C4CCC(=O)NC4=O)C5=O)nn3)c2)c(-c2ccc(F)cc2)n1CC[C@@H](O)C[C@@H](O)CC(=O)O", "note": "(some centres not stated)", "values": [{"measurement": "Activity", "setting": "[1]", "result": "inactive"}, {"measurement": "Activity", "setting": "[2]", "result": "Active"}, {"measurement": "Activity", "setting": "[3]", "result": "Dose-dependent effect"}, {"measurement": "DC50", "setting": "[4]", "result": 100, "unit": "nM"}, {"measurement": "Activity", "setting": "[5]", "result": "inactive"}, {"measurement": "Activity", "setting": "[6]", "result": 50, "unit": "%"}, {"measurement": "Activity", "setting": "[7]", "result": "inactive"}, {"measurement": "Activity", "setting": "[8]", "result": "inactive"}, {"measurement": "Activity", "setting": "[9]", "result": 70, "unit": "%"}, {"measurement": "fold change (FC)", "setting": "[10]", "result": 0.6}, {"measurement": "Activity", "setting": "[11]", "result": "Active"}, {"measurement": "inhibition", "setting": "Huh-7", "result": "Active"}]}
